Assay results from publication PMC3495823 (Cell Cycle, 2012).

Legend:
[1] = Octanol-PBS partition coefficient; assay type: physicochemical; settings: n-octanol/PBS, pH 7.4
Procedure, shortened: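 Shake-flask method: 1 mg compound was dissolved in 1 mL octanol-saturated PBS pH 7.4 and shaken with 1 mL PBS-saturated octanol for 24 h at 37°C. Phases were separated by centrifugation (10,000 rpm, 10 min) and each was analysed by LC-MS/MS. LogD7.4 was calculated from the ratio of peak AUCs, each normalized to its injection volume.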

[2] = Tissue distribution by LC-MS/MS after intraperitoneal injection; assay type: in vivo, mouse; settings: 20 mg/kg i.p.
Procedure, shortened: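 Mice received 20 mg/kg in peanut oil i.p. or by oral gavage; tissues and cardiac blood were taken 1, 4 and 24 h later, with brain cortex and cerebellum at 4 h. Weighed tissues (or 30 µL serum in water) were extracted three times with dichloromethane and analysed by ESI-positive LC-MS/MS. Levels came from peak AUC against calibration curves, with internal-standard normalization for quantification; three samples per point.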

[3] = normal mice, 4 hours after injection

**Q.** What does the source list for `CC(C)[C@H](CO)Nc1nc(Nc2ccc(C(=O)O)c(Cl)c2)c2ncn(C(C)C)c2n1` [PVB, purvalanol B]?
**A.** logD [1]: 0.15 ± 0.002; detection in kidney, spleen, pancreas, prostate lung and serum [2]: detected; overall tissue and serum levels compared with VMY [2]: lower than VMY; concentration in cerebellar tissue [2, 3]: not detected; concentration in cortical tissue [2, 3]: not detected
